# Compound activity from PubChem.
# Most compounds without a hit are left out; they make up all but 3% or so of the library.
# N-glyco inh: N-linked glycosylation inhibition; D54 ERlucT glycosylation luciferase reporter, 24 h; percent of 100 nM tunicamycin response; reporter increase, % at 12.5 µM; 0.23% of 360,000 active;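 active means mean luciferase reporter signal, scaled so untreated is 0 and the glycosylation-blocking control 100, at or above a set limit in every replicate; inconclusive means mean reaches the limit but not every replicate does; inactive means mean below the limit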;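 further: luciferase carries N-glycosylation sites so blocking glycosylation raises the light; 0% = median of neutral control wells and 100% = median of 100 nM tunicamycin wells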
# PvdQ acylase: blocks Pseudomonas aeruginosa PvdQ acylase activity; inhibition, % at 10 µM; 0.063% of 340,000 active; purified PvdQ acylase, fluorescence plate reader; AID 488965; in the data active means inhibition above about 30%, passing the limit was not always enough; inconclusive means no clear call, values can overlap the other calls;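 further: 0% = vehicle neutral wells and 100% = reference inhibitor wells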
# T cruzi inh: T. cruzi replication inhibition | T. cruzi beta-gal in NIH3T3, luminescence, 90 h | AID 1885 | inhibition, % (concentration not given with the values) | 1.4% of 300,000 active;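 active means mean inhibition across valid replicates above about 55%, limit read from the data; inconclusive means mean below that limit but half or more replicates reach it; inactive means mean below it, under half of replicates reach it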;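 further: signal also drops with host cell toxicity which is not excluded here; 0% = plate median of DMSO wells and 100% = zero luminescence signal; higher percent means less beta-gal luminescence so fewer parasites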
#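 Assay system: NIH/3T3 host cells with β-galactosidase reporter T. cruzi; input: 5,000 host fibroblasts per well; compound: single 50 nL compound addition per well in DMSO; timing: ≥90 h infection period, 3 h prior cell attachment; measured by: GalScreen β-gal luminescence, detergent lysis, 60 min; evaluation: percent inhibition of parasite-derived β-gal signal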
# CaV13 FRET inh: Disruptors of the CACNA1D IQ motif to Ca2+-dependent inactivation inhibitor domain association, primary screening, Förster resonance energy transfer in intact living …; HEK cells, CFP/YFP FRET ICDI-IQ, plate reader, 10 min; percent FRET-ratio fall versus neutral wells; inhibition, % at 12.3 µM; 0.098% of 340,000 active; AID 743397;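 active means mean replicate inhibition of at least 30% and at least 1% of replicates passing that level; inconclusive means only one of the two criteria is met; inactive means neither criterion is met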;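 further: 0% = median of the neutral control wells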
# PfHsp90 set2: reduces growth (ATP signal) of yeast expressing P. falciparum Hsp90. S. cerevisiae expressing PfHsp90, BacTiter-Glo ATP, 48 h; yeast lacking PDR1 and PDR3 efflux regulators. inhibition, % at 9.4 µM. 0.32% of 310,000 active. AID 504621;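 active means every replicate shows inhibition above about 80%, whatever the replicate mean, limit read from the data; inconclusive means mean inhibition reaches the set limit but some replicate falls short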;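 further: 0% = DMSO neutral controls and 100% = 20 µM radicicol positive controls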
# HSF-1 act: increases HSF-1 driven luciferase reporter signal | activation, % at 9 µM | 1.7% of 300,000 active | AID 504408 | NIH3T3-HGL HSF-1 luciferase reporter, MG132, 8 h; 100% = twice DMSO control signal;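 active means mean replicate activation of at least 50% with a set share of replicates each reaching 50%; inconclusive means only one of those two conditions met; inactive means mean below 50% and too few replicates reaching it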;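 further: 0% = median of the neutral control wells and 100% = twice that signal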
# * hit, by the source's call; ? = inconclusive; · = no result given.
SMILES,N-glyco inh,PvdQ acylase,T cruzi inh,CaV13 FRET inh,PfHsp90 set2,HSF-1 act
COc1ccc(Cn2c(C3CC3)nc3ccc(NC(C)=O)cc3c2=O)cc1,-2.9,-9.5,14.7,·,15.4,50.6*
Cc1ccc(/C=C/C(=O)c2ccccc(=O)c2O)c(C)c1,2.3,12.2,28.2,-17.7,105.7*,-17.8
CN(/N=C/c1ccc([N+](=O)[O-])o1)c1ccccc1,-3.3,4.7,60.0*,-11.7,24.2,31.4
Cc1ccc(Cc2cnc(NC(=O)c3cccs3)s2)cc1,-6.6,-20.4,-9.1,0.0,-5.2,64.6*
O=C(COC(=O)c1ccc(F)c(S(=O)(=O)N2CCOCC2)c1)NCCc1ccc(F)cc1,2.2,11.8,·,-4.0,-8.5,·
CC(=O)OCC(COC(C)=O)(CN1C(=O)c2ccccc2C1=O)CN1C(=O)c2ccccc2C1=O,·,·,·,-12.0,·,·
O=[N+]([O-])c1ccc2c(OCc3nnc(-c4ccccc4Br)o3)ncnc2c1,4.0,-19.4,71.5*,1.7,-55.6,29.0
O=C(Nc1ccc(S(=O)(=O)N2CCOCC2)cc1)c1ccc([N+](=O)[O-])o1,13.2,6.5,44.1,-1.2,13.7,122.8*
COCc1[nH]nc2c1C(c1ccc(C)cc1)N(c1ccc(OC)cc1)C2=O (stereo not given),·,·,·,-5.0,·,·
CC(C)N1C(=O)S/C(=C/c2ccc3c(c2)n(C)c(=O)n3C)C1=O,9.8,3.1,-12.9,-4.2,-10.9,32.2
CCCCCCC12C(=Cc3cc4c(cc31)OCCO4)c1cc(OC)c(OC)cc1C(CC(=O)NCc1ccccc1)N2C(=O)OC (stereo not given),·,·,·,-5.4,·,·
CN1CCN(c2cc(-c3ccccc3)nc3cc(-c4ccc(F)cc4)nn23)CC1,-5.9,-17.8,35.4,-0.3,·,26.8
CCOC(=O)C1CCN(C(=O)c2ccc3c(Cl)c4c(nc3c2)CCCC4)CC1,0.1,-4.0,-6.4,-1.9,34.0,316.5*
COc1ccccc1Cc1c(-c2ccco2)nc2c(C)cc(Br)cn12,6.2,·,·,·,·,·
O=S(=O)(Nc1ccc(NS(=O)(=O)c2ccccc2)cc1)c1ccccc1,-2.5,·,·,-5.0,·,·
CCCCCCCCN1C(=O)[C@H](CC(=O)NCc2ccc(OC)c(OC)c2)C[C@@]2(C(=O)OCC)CCCC=C12,·,·,·,-5.9,·,·
Cc1ccc2nc(N(CCCN(C)C)C(=O)c3ccco3)sc2c1,-2.8,-7.7,55.8*,-2.7,-13.2,-4.1
O=C(COC(=O)c1cc(S(=O)(=O)N2CCCC2)ccc1O)Nc1ccccc1Br,1.5,5.3,·,-12.3,·,·
CN(CCCCOc1ccc(F)cc1)Cc1ccccc1,-2.0,-8.0,50.4,-4.5,1.5,-12.0
Cc1ccc(S(=O)(=O)NC(=O)C2(C)CCN2C(=O)CCc2ccc(Cl)cc2Cl)cc1 (stereo not given),0.8,·,·,-6.2,·,·
O=C(Nc1cccc(Cl)c1)Nc1ccccc1-n1ccnc1,-0.9,-12.8,56.6*,-2.5,-7.8,0.1
CCN1CCN(Cc2cccc(Oc3ccc(Cl)cc3)c2)CC1,-3.2,3.0,?,-8.6,1.3,-4.9
Fc1ccc(N2CCN(C3=Nc4cccc5cccc3c45)CC2)cc1,9.5,2.0,64.0*,-5.2,5.4,-7.6
O=C(NCCc1ccc(Cl)cc1)c1ccc2nc[nH]c2c1,0.2,-3.9,-6.4,-6.9,3.9,22.0
[O-]/[N+](=C\c1ccncc1)c1ccc(Br)cc1,0.6,-2.8,-9.1,·,5.1,117.0*
SMILES,N-glyco inh,PvdQ acylase,T cruzi inh,CaV13 FRET inh,PfHsp90 set2,HSF-1 act
CN1C(=O)c2cccc3c(S(N)(=O)=O)ccc1c23,3.5,-15.1,-28.1,-7.4,-10.1,-8.3
O=C(N/N=C1\CC(c2ccccc2)Oc2ccccc21)c1ccc(O)cc1 (stereo not given),2.7,-12.1,-10.9,-6.3,-61.8,71.3*
COc1cccc(CC2(CO)CCCN(Cc3cc4ccccc4[nH]3)C2)c1 (stereo not given),-6.4,-10.2,67.3*,-7.3,-16.0,0.9
CSc1ccc(Cn2c(C)c(C(=O)NCc3cccc(C)c3)sc2=O)cc1,-6.9,·,·,-8.7,·,·
CN1CCN(c2nc(-c3ccc(Br)cc3)nnc2-c2ccccc2)CC1,-4.0,-4.7,65.1*,-5.5,·,-5.2
CCOC(=O)N1CCN(S(=O)(=O)c2cc(Cl)c(OC)cc2Cl)CC1,0.6,2.6,9.3,-4.1,-19.4,70.1*
CCOc1ccc2nc(NC(=O)C3CCCN(S(=O)(=O)c4cccc5nonc45)C3)sc2c1 (stereo not given),-1.7,-10.1,57.4*,-3.5,-23.7,32.2
Cc1ccn2c(Nc3ccccc3C)c(-c3ccncc3)nc2c1,-1.1,2.4,60.6*,-6.7,7.8,-14.3
C[C@H](O)[C@@H]1CN2CCc3ccc(-c4ccc5c(c4)OCO5)cc3[C@@H]2C[C@@H]1N(C)C(=O)c1ccco1,·,·,·,-3.2,·,·
COC(=O)C1=C(C)N(Cc2cccc(C(F)(F)F)c2)C(=NCc2ccc3c(c2)OCO3)NC1c1ccc(F)cc1 (stereo not given),·,·,·,-3.9,·,·
COc1cccc(CCNC(=O)C2CCC(=O)N(C3CC3)C2)c1OC (stereo not given),-0.2,-16.1,-9.1,-4.7,-20.6,59.2*
N#Cc1cc2ccccc2nc1SCC(=O)Nc1ccccc1N1CCOCC1,0.2,-2.6,8.6,-9.3,-14.6,71.2*
CC(=O)Nc1cccc(Nc2cnccn2)c1,0.9,·,·,-10.6,·,·
COC(=O)[C@]12C[C@H](CC(=O)N3CCCC3)C(=O)N(CCC3=CCCCC3)C1=C[C@H](C(C)(C)C)O[C@@H]2C,·,·,·,-9.9,·,·
CCOC(=O)C1CCN(C2CC(=O)N(c3ccc(OCC)cc3)C2=O)CC1 (stereo not given),-1.3,4.1,-3.5,0.0,-54.4,-5.3
COc1cccc(NC(=S)Nc2cc(C)cc(C)n2)c1,-1.4,-13.1,1.8,-14.8,-18.1,55.8*
COC(=O)c1cc2c(c3c4ccccc4n(S(=O)(=O)c4ccc(C)cc4)c13)C(=O)N(C)C2,·,·,·,-4.4,·,·
Cc1ccc(-c2onc3ccc(C(=O)/C=C/N(C)C)cc23)cc1,-6.4,-11.6,-3.5,-8.7,119.3*,-13.4
COc1cc(OC)cc(C(=O)NC(=S)N2CCCCC2c2cccnc2)c1 (stereo not given),-0.5,-18.5,62.2*,·,20.6,5.5
CCCCCCn1c2c(c(=N)c3c1CCC3)CCC2,12.9,-6.5,83.8*,-4.1,·,-10.2
Cc1ccc(NC(=O)CN(C)Cc2nc3ccccc3c(=O)[nH]2)c(Br)c1,2.1,-0.2,20.4,0.5,-10.4,52.9*
COC(=O)[C@@]12C[C@@H](CC(=O)NCc3cccc4ccccc34)C(=O)N(Cc3ccccc3)C1=CCC(C)(C)C2,·,·,·,-4.9,·,·
Cc1sc2ncnc(NC3CCN(Cc4ccccc4)CC3)c2c1C,-0.6,-9.3,58.2*,-6.7,·,0.6
